Blank lines part the entries; values can stand above or below the compound they belong to.
Tests used:
[1] = test system: Raji cells (human B-cell lymphoma) xenograft tumors; experiment: animal biodistribution study for 7 in Raji xenograft mice; type: in vivo, BALB/c nu/nu mice; conditions: i.v.
Procedure, shortened: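 Eleven female BALB/c nu/nu mice, 5–6 weeks old, were xenografted s.c. in the abdomen with 5 × 10⁶ Raji cells. Tumors were measured after three weeks. The ¹²⁵I-labeled test compound (4–6 μCi; 5 μg, 6 nmol) in normal saline was given i.v. via the tail vein. Mice were killed at 4, 24 and 48 h. Tissues were weighed and γ-counted (%ID/g). Mice were grouped afterwards by slow or fast blood clearance.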

[2] = biological target: T1, α4β1 integrin (Homo sapiens, UniProt P05556+P13612); experiment: cell adhesion competitive inhibition assay; type: cell-based
Procedure, shortened: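 Wells were coated with neutravidin, then loaded with biotinylated CS-1 to immobilize the ligand, and blocked with BSA. Molt-4 cells (human T-cell leukemia, α4β1-bearing) were incubated in the wells with test compound. Wells were washed, formalin-fixed and crystal violet-stained, and absorbance was read at 570 nm. Percent inhibition came from concentration-dependent curves.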

[3] = biological target: T1, α4β1 integrin; experiment: in vitro binding studies of radioiodinated 8; conditions: 125I-labelled

T1 sequence (P13612 34-1032): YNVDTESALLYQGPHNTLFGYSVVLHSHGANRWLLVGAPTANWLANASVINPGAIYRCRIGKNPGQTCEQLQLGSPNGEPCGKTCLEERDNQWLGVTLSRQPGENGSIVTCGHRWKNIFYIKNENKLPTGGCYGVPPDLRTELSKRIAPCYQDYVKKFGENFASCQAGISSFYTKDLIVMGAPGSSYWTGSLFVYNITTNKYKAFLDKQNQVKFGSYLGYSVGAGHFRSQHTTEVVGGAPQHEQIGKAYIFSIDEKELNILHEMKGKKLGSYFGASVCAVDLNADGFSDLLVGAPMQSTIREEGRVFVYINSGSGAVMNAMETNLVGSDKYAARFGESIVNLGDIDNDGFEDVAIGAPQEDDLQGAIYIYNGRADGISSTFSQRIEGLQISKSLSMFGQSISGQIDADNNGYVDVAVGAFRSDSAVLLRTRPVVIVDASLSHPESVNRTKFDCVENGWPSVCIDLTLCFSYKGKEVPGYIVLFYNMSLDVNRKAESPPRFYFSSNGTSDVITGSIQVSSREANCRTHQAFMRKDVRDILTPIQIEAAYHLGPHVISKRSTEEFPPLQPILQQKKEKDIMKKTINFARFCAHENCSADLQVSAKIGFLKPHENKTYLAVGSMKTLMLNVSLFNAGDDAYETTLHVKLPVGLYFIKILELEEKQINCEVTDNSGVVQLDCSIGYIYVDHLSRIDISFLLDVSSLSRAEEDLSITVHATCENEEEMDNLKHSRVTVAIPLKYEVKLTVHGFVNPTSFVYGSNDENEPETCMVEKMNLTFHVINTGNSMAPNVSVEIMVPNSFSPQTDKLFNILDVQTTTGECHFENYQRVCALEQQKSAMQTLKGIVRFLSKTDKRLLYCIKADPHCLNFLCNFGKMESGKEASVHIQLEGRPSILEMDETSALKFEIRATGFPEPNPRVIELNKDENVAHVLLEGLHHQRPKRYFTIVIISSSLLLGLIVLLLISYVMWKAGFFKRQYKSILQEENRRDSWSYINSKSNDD
T1 sequence (P05556 21-798): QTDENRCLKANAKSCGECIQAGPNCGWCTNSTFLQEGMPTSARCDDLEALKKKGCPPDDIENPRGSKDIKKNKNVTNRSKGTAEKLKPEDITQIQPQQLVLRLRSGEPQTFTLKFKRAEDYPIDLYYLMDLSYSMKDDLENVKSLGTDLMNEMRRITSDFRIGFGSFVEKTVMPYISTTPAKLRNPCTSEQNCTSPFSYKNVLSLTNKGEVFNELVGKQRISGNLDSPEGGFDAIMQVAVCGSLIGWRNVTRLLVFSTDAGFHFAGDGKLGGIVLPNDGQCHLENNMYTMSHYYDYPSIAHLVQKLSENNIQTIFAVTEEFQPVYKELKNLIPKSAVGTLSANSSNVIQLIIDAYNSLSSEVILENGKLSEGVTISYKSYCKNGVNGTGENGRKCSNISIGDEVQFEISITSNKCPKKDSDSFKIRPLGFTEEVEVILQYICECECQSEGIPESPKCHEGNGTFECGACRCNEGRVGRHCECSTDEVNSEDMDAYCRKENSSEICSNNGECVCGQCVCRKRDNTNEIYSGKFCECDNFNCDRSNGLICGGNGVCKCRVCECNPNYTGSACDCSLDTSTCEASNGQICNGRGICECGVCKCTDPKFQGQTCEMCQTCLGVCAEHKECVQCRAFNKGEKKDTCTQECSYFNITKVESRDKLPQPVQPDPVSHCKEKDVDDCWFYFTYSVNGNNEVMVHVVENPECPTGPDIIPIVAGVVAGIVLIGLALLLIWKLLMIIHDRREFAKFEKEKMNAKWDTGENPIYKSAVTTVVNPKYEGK

Compound: NC(=O)C1(NC(=O)[C@H](CCC(=O)O)NC(=O)[C@H](CCCCNC(=O)/C=C/c2cccnc2)NC(=O)c2ccc(Nc3nc4cc([125I])ccc4[nH]3)cc2)CCCCC1 [compound 7, [^125I]-(S)-6-(1-Carbamoylcyclohexylamino)-5-[(S)-2-{4-(5-iodo-1H-benzo[d]imidazol-2-ylamino)-benzamido]-6-[(E)-3-(pyridin-3-yl)acrylamido}hexanamido]-6-oxo-hexanoic Acid]
major dose accumulated in liver, spleen and marrow ([1]; fast blood clearance mice (3 at 24 h, 2 at 48 h)): 25 % ID/g
tumor uptake ([1]; fast blood clearance mice): less than 1.5 % ID/g
still circulating in the blood ([1]; slow blood clearance mice (2 at 24 h, 1 at 48 h)): approximately 15%
liver, spleen and marrow uptakes ([1]; slow blood clearance mice, 48 h): less than 8 % ID/g
tumor uptake ([1]; slow blood clearance mice): greater than 6 % ID/g
reduced in vitro affinity for α4β1 integrin compared to the bromo analogue 5 ([2]; compared with 5): nearly ten-fold

Compound: NC(=O)[C@H](Cc1ccc(O)c([125I])c1)C(=O)NC(=O)C1(NC(=O)[C@H](CCC(=O)O)NC(=O)[C@H](CCCCNC(=O)/C=C/c2cccnc2)NC(=O)c2ccc(Nc3nc4cc(Br)ccc4[nH]3)cc2)CCCCC1 [compound 8, [^125I]-(S)-6-[1-{(S)-3-Amino-2-(4-hydroxy-3-iodobenzyl)-3-oxopropanoyl-carbamoyl}cyclohexylamino]-5-[(S)-2-{4-(5-bromo-1H-benzo[d]imidazol-2-ylamino)benzamido]-6-[(E)-3-(pyridin-3-yl)-acrylamido}hexanamido]-6-oxohexanoic Acid]
in vitro binding [3]: < 4%

fold less potent than previous leads ([2]; compared with previous leads): 2 fold
Compound: NC(=O)C1(NC(=O)[C@H](CCCC(=O)O)NC(=O)[C@H](CCCCNC(=O)/C=C/c2cccnc2)NC(=O)c2ccc(Nc3nc4cc(Br)ccc4[nH]3)cc2)CCCCC1 [compound 5, (S)-5-[(S)-2-{4-(5-Bromo-1H-benzo[d]imidazol-2-ylamino}benzamido]-6-[(E)-3-(pyridin-3-yl)-acrylamido}hexanamido]-6-(1-carbamoylcyclohexylamino)-6-oxo-hexanoic Acid]

Compound: (S)-6-(1-Carbamoylcyclohexylamino)-5-[(S)-2-{4-(5-iodo-1H-benzo[d]imidazol-2-ylamino)benz-amido]-6-[(E)-3-(pyridin-3-yl)acrylamido}hexanamido]-6-oxohexanoic Acid [compound 6]
fold less potent than the fluoro (3), chloro (4), and bromo (5) analogues ([2]; compared with 3, 4, 5): approximately 10 fold
fold more potent than the unsubstituted (15a) and methyl analogues (15b) ([2]; compared with 15a, 15b): 100 fold
